Results: article PMC5900865 (Clinical Pharmacology in Drug Development, 2017)

Legend:
[1] = system: healthy adult men and women; assay: Study 1B safety evaluation; assay type: in vivo, human
Summary of the method: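 Double-blind, placebo-controlled (2:1) multiple-dose study. Men received 5, 10 or 20 mg and women 5 or 10 mg, oral and fed, daily on days 1–12. Women were dosed only after that dose was assessed in men. Participants were discharged day 17, with post-study exam day 20. AEs, weight, vitals, 12-lead ECG and clinical labs were recorded. TEAE incidence, intensity and drug relationship were assessed by dose and sex versus placebo.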

CYP2C8 = conditions: cited from earlier work
healthy adult men [2] = assay: Study 3 safety evaluation; assay type: in vivo, human; conditions: single 10 mg
healthy adult men [3] = assay: Study 1A safety evaluation; assay type: in vivo, human
Summary of the method: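 Randomized, double-blind, placebo-controlled study in healthy Japanese men. Single oral doses rose from 2.5 to 40 mg, doubling over 5 cohorts of 9 (2:1 drug:placebo). Each escalation followed review of safety data to day 5 and PK data to 48 h. AEs, body weight, vital signs, 12-lead ECG and haematology, chemistry, coagulation and urinalysis were recorded. TEAE incidence, intensity and drug relationship were compared with placebo.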

CYP2B6 = conditions: cited from earlier work
CYP2A6 = conditions: cited from earlier work
CYP2C19 = conditions: cited from earlier work
[4] = Study 1B multiple-dose pharmacokinetics; assay type: in vivo, human
Summary of the method: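 Men (5, 10, 20 mg) and women (5, 10 mg) were dosed orally, fed, daily for 12 days. Plasma was sampled on day 1 predose to […]. Urine came from the 5 mg cohort predose days 1–16 then in 24-h intervals, and for 10/20 mg on day 12 at 0–24 h. Analysis was by HPLC-MS/MS and noncompartmental.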

[5] = Study 2 single-dose pharmacokinetics in elderly adults; assay type: in vivo, human; conditions: for AUC(0-inf) / Cmax / Tmax: human, plasma, oral, 10 mg; for T1/2 / Fe0–120, fraction excreted: single 10 mg; for T1/2: fasted; for Fe0–120, fraction excreted: urine 0 to 120 hours
Summary of the method: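 Elderly men and women (65–85 y) received a single oral 10 mg dose, fasted, in the morning. Plasma vortioxetine and metabolites were assayed by HPLC-MS/MS after liquid–liquid extraction. Urine was pooled predose and at 24-h intervals to 120 h. Parameters came from noncompartmental analysis. Below-LLOQ concentrations were entered as zero in means. Tmax is median (min–max).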

CYP1A2 = conditions: cited from earlier work
healthy Japanese adults = assay: Safety evaluation across all 3 studies; assay type: in vivo, human; conditions: any of the studies
[6] = Study 1A single-rising-dose pharmacokinetics; assay type: in vivo, human; conditions: for Tmax / half-life / AUC(0-inf) / Cmax: human, plasma; for CL/F / Fe0–48, cumulative excretion ratio (% of dose): fasted, men; for Fe0–48, cumulative excretion ratio (% of dose): urine 0 to 48 hours
Summary of the method: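 Healthy men received single oral doses of 2.5–40 mg. The 2.5 mg cohort was redosed fed (30 min post-breakfast) on day 15 after a 14-day washout. EDTA plasma was sampled predose and 1–216 h postdose; urine was pooled at 0–6, 6–12, 12–24 and 24–48 h. Samples were stored at ≤ −20 °C, liquid–liquid extracted and assayed by HPLC-MS/MS. Parameters came from noncompartmental analysis.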

CYP2D6 = conditions: cited from earlier work
CYP2E1 = conditions: cited from earlier work
CYP2C9 = conditions: cited from earlier work
CYP3A4/5 = conditions: cited from earlier work
[7] = day 12, female, 5 mg daily, n = 5, mean (SD)
[8] = day 12, female, 10 mg daily, n = 6, mean (SD)
[9] = day 12, male, 5 mg daily, n = 6, mean (SD)
[10] = day 12, male, 10 mg daily, n = 6, mean (SD)
[11] = day 12, male, 20 mg daily, n = 6, mean (SD)
[12] = elderly women, n = 7, mean (SD)
[13] = single 2.5 mg, n = 5, mean (SD)

## Cc1ccc(Sc2ccccc2N2CCNCC2)c(C)c1 [Vortioxetine, 1‐[2‐(2,4‐dimethylphenylsulfanyl)phenyl]piperazine]
[1]; healthy men
  tolerated multiple dose: up to 20 mg
[1]; healthy women
  tolerated multiple dose: ≤ 10 mg
[1]; multiple doses, all groups
  intensity of TEAEs: all TEAEs were mild in intensity
CYP2C8
  inhibitory or inducing effect in vitro: No inhibitory or inducing effect
Healthy adult men [2]
  safety profiles, fasted vs fed: no significant differences in safety profiles
Healthy adult men [3]; healthy men
  tolerated single dose: up to 20 mg
Healthy adult men [3]; single 40‐mg dose group
  AEs reported: Seven AEs
CYP2B6
  inhibitory or inducing effect in vitro: No inhibitory or inducing effect
CYP2A6
  inhibitory or inducing effect in vitro: No inhibitory or inducing effect
CYP2C19
  inhibitory or inducing effect in vitro: No inhibitory or inducing effect
[4]; 5‐ and 20‐mg doses in men and 10‐mg dose in women
  time to reach steady state: approximately 12 days
[4]; 10‐mg dose in men and 5‐mg dose in women
  steady state of trough plasma concentrations: did not reach steady state even after 12 days
[4]; both, human, plasma, oral
  clearance at 12 days: 333 to 867 mL/min
[4]; day 1, female, 5 mg daily, fed, n = 5, mean (SD)
  CL/F: 22.3 (19.6) L/h
[4]; day 1, female, 10 mg daily, fed, n = 6, mean (SD)
  CL/F: 99.3 (104.7) L/h
[4]; day 1, male, 5 mg daily, fed, n = 6, mean (SD)
  CL/F: 30.6 (9.4) L/h
[4]; day 1, male, 10 mg daily, fed, n = 6, mean (SD)
  CL/F: 29.1 (12.0) L/h
[4]; day 1, male, 20 mg daily, fed, n = 6, mean (SD)
  CL/F: 50.4 (17.1) L/h
[4]; day 12, female, 5 mg daily, fed, n = 5, mean (SD)
  CL/F: 20.2 (9.5) L/h
[4]; [7]
  R(AUC), cumulative ratio of AUC values: 6.0 (2.0)
  R(Cmax), cumulative ratio of Cmax values: 5.0 (1.5)
[4]; day 12, female, 10 mg daily, fed, n = 6, mean (SD)
  CL/F: 69.9 (94.8) L/h
[4]; [8]
  R(AUC), cumulative ratio of AUC values: 5.3 (2.2)
  R(Cmax), cumulative ratio of Cmax values: 3.9 (1.5)
[4]; day 12, male, 5 mg daily, fed, n = 6, mean (SD)
  CL/F: 33.1 (10.3) L/h
[4]; [9]
  R(AUC), cumulative ratio of AUC values: 5.2 (1.4)
  R(Cmax), cumulative ratio of Cmax values: 4.4 (1.1)
[4]; day 12, male, 10 mg daily, fed, n = 6, mean (SD)
  CL/F: 23.8 (4.4) L/h
[4]; [10]
  R(AUC), cumulative ratio of AUC values: 6.2 (0.9)
  R(Cmax), cumulative ratio of Cmax values: 5.1 (0.6)
[4]; day 12, male, 20 mg daily, fed, n = 6, mean (SD)
  CL/F: 51.5 (16.6) L/h
[4]; [11]
  R(AUC), cumulative ratio of AUC values: 3.9 (1.0)
  R(Cmax), cumulative ratio of Cmax values: 3.2 (0.7)
[4]; female, human, plasma, oral, 5 mg, AUC0–24, day 1, female, 5 mg daily, fed, n = 5, mean (SD)
  AUC(0-t): 47.1 ng·h/mL
[4]; female, human, plasma, oral, 5 mg, AUC0–24, day 12, female, 5 mg daily, fed, n = 5, mean (SD)
  AUC(0-t): 284 ng·h/mL
[4]; female, human, plasma, oral, 5 mg, T1/2, day 1, female, 5 mg daily, fed, n = 5, mean (SD)
  half-life: 113 h
[4]; female, human, plasma, oral, 5 mg, T1/2, day 12, female, 5 mg daily, fed, n = 5, mean (SD)
  half-life: 79.8 h
[4]; female, human, plasma, oral, 10 mg, AUC0–24, day 1, female, 10 mg daily, fed, n = 6, mean (SD)
  AUC(0-t): 53.3 ng·h/mL
[4]; female, human, plasma, oral, 10 mg, AUC0–24, day 12, female, 10 mg daily, fed, n = 6, mean (SD)
  AUC(0-t): 295 ng·h/mL
[4]; female, human, plasma, oral, 10 mg, T1/2, day 1, female, 10 mg daily, fed, n = 6, mean (SD)
  half-life: 34.2 h
[4]; female, human, plasma, oral, 10 mg, T1/2, day 12, female, 10 mg daily, fed, n = 6, mean (SD)
  half-life: 58 h
[4]; given a median half‐life of 67 hours
  average time to reach steady state: 14 days
[4]; human, plasma, oral, median half‐life, as given in the discussion
  half-life: 67 h
[4]; male, human, plasma, oral, 5 mg, AUC0–24, day 1, male, 5 mg daily, fed, n = 6, mean (SD)
  AUC(0-t): 31.6 ng·h/mL
[4]; male, human, plasma, oral, 5 mg, AUC0–24, day 12, male, 5 mg daily, fed, n = 6, mean (SD)
  AUC(0-t): 163 ng·h/mL
[4]; male, human, plasma, oral, 5 mg, T1/2, day 1, male, 5 mg daily, fed, n = 6, mean (SD)
  half-life: 68 h
[4]; male, human, plasma, oral, 5 mg, T1/2, day 12, male, 5 mg daily, fed, n = 6, mean (SD)
  half-life: 58 h
[4]; male, human, plasma, oral, 10 mg, AUC0–24, day 1, male, 10 mg daily, fed, n = 6, mean (SD)
  AUC(0-t): 71 ng·h/mL
[4]; male, human, plasma, oral, 10 mg, AUC0–24, day 12, male, 10 mg daily, fed, n = 6, mean (SD)
  AUC(0-t): 432 ng·h/mL
[4]; male, human, plasma, oral, 10 mg, T1/2, day 12, male, 10 mg daily, fed, n = 6, mean (SD)
  half-life: 65.1 h
[4]; male, human, plasma, oral, 20 mg, AUC0–24, day 1, male, 20 mg daily, fed, n = 6, mean (SD)
  AUC(0-t): 110 ng·h/mL
[4]; male, human, plasma, oral, 20 mg, AUC0–24, day 12, male, 20 mg daily, fed, n = 6, mean (SD)
  AUC(0-t): 433 ng·h/mL
[4]; male, human, plasma, oral, 20 mg, T1/2, day 1, male, 20 mg daily, fed, n = 6, mean (SD)
  half-life: 44 h
[4]; male, human, plasma, oral, 20 mg, T1/2, day 12, male, 20 mg daily, fed, n = 6, mean (SD)
  half-life: 56.8 h
[4]; urine 0 to 24 hours (day 1), female, 5 mg daily, n = 5, mean (SD)
  Fe0–x, fraction excreted (VOR): 0.00 (0.0) %
[4]; urine 0 to 24 hours (day 1), male, 5 mg daily, n = 6, mean (SD)
  Fe0–x, fraction excreted (VOR): 0.00 (0.0) %
[4]; urine 0 to 288 hours (day 12), female, 5 mg daily, n = 5, mean (SD)
  Fe0–x, fraction excreted (VOR): 0.0494 (0.087) %
[4]; urine 0 to 288 hours (day 12), male, 5 mg daily, n = 6, mean (SD)
  Fe0–x, fraction excreted (VOR): 0.0072 (0.018) %
[5]; female
  AUC(0-inf): 305 ng·h/mL
  Cmax: 4.6 ng/mL
  Tmax: 6 h
[5]; male
  AUC(0-inf): 378 ng·h/mL
  Cmax: 4.2 ng/mL
  Tmax: 6 h
[5]; elderly men, n = 8, mean (SD)
  T1/2: 85.2 (29.8) h
  Fe0–120, fraction excreted: 0.0 (0.0) %
[5]; [12]
  T1/2: 63.5 (10.7) h
  Fe0–120, fraction excreted: 0.0 (0.0) %
CYP1A2
  inhibitory or inducing effect in vitro: No inhibitory or inducing effect
Healthy Japanese adults
  deaths or serious AEs: no deaths or serious AEs leading to trial discontinuation were observed
[6]; both, po
  Tmax: 6 to 13 h
[6]; male, oral
  half-life: 50 to 70 h
[6]; male, oral, 2.5 mg
  AUC(0-inf): 56.5 ng·h/mL
  Cmax: 0.8 ng/mL
  Tmax: 10 h
[6]; male, oral, 5 mg
  AUC(0-inf): 188 ng·h/mL
  Cmax: 1.9 ng/mL
  Tmax: 10 h
  half-life: 69.4 h
[6]; male, oral, 10 mg
  AUC(0-inf): 348 ng·h/mL
  Cmax: 3.5 ng/mL
  Tmax: 10 h
  half-life: 66 h
[6]; male, oral, 20 mg
  AUC(0-inf): 560 ng·h/mL
  Cmax: 7.7 ng/mL
  Tmax: 9 h
[6]; male, oral, 40 mg
  AUC(0-inf): 1310 ng·h/mL
  Cmax: 19.4 ng/mL
  Tmax: 6.3 h
[6]; [13]
  CL/F: 50 (20) L/h
  Fe0–48, cumulative excretion ratio (% of dose): 0.0 (0.0) %
[6]; single 5 mg, n = 6, mean (SD)
  CL/F: 29.6 (10.3) L/h
  Fe0–48, cumulative excretion ratio (% of dose): 0.0 (0.0) %
[6]; single 10 mg, n = 6, mean (SD)
  CL/F: 35.2 (19.2) L/h
  Fe0–48, cumulative excretion ratio (% of dose): 0.007 (0.018) %
[6]; single 20 mg, n = 6, mean (SD)
  CL/F: 41.4 (17.6) L/h
  Fe0–48, cumulative excretion ratio (% of dose): 0.023 (0.023) %
[6]; single 40 mg, n = 4, mean (SD)
  CL/F: 34.0 (13.1) L/h
  Fe0–48, cumulative excretion ratio (% of dose): 0.034 (0.017) %
CYP2D6
  inhibitory or inducing effect in vitro: No inhibitory or inducing effect
CYP2E1
  inhibitory or inducing effect in vitro: No inhibitory or inducing effect
CYP2C9
  inhibitory or inducing effect in vitro: No inhibitory or inducing effect
CYP3A4/5
  inhibitory or inducing effect in vitro: No inhibitory or inducing effect
